Results on 20 molecules are retold here after PubChem BioAssay.

A number with no mark means an inactive call. Inconclusive results are not listed. The source made the active and inactive calls.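 How the source made its calls, unless noted: active means inhibition over a set limit, the all-compound mean plus 3 SD, in both replicate runs; inconclusive means over that limit in just one replicate run; inactive means at or under that limit in both runs.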

A short description of test [1]: S. cerevisiae growth inhibition in permissive medium (OD615), pilot counter-assay for S. cerevisiae lifespan shortening project, permissive growth control (AID 705;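 active means growth inhibition above 25% in both replicates, a cutoff set 3 SD above the mean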). The settings on record: OD615, 24 h, at 10 µM, hits give high values. In short, it runs like this:
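System: Engineered DeaD yeast | Buffer or medium: SC raffinose/galactose permissive medium | Incubation: Cells pre-grown 4 h, then 24 h compound exposure, 30 °C humidified | Measured by: Absorbance (optical density) at 615 nm | Read-out: Reduction in yeast growth (OD615)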

A short description of test [2]: S. cerevisiae growth inhibition in restrictive medium, OD615, pilot screen, restrictive growth control, yeast lifespan reduction project (AID 706;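 active means growth inhibition above a set limit, 3 SD over mean compound inhibition, in both replicates, cut at about 43% in these data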;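 further: modified DeaD lifespan yeast strain shifted to restrictive glucose medium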). The settings on record: OD615, 48 h, at 10 µM, hits give high values. In short, it runs like this: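 Material: modified S. cerevisiae; Medium: glucose-based CSMM-D restrictive medium; Compound dosing: one concentration, 10 µM final, 0.25% DMSO; Incubation: 48 h compound exposure at 30 °C; Measured by: OD615.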

A short description of test [3]: doxorubicin toxicity protection in MRP-1 cells – H69AR cells, CellTiter-Glo, duplicate, MRP-1 activator project, pilot screen (AID 807;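 active means viability increase at or above a cutoff of the median across tested compounds plus 3 SD, cut at about 8.5% in these data, passing the limit was not always enough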;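 further: compound pretreatment 18-22 h then 72 h combined with doxorubicin; 0% = doxorubicin alone and 100% = vehicle without doxorubicin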). To be noted: H69AR viability with doxorubicin, CellTiter-Glo luminescence; at 10 µM; hits give high values. (In ATP-based viability assays light output follows the ATP content of the culture.)
Test [4] can be described thus: viability of PTEN-null HCT116 cells – cell-based, HCT116 clonal line, CellTiter-Glo, pilot screen (AID 824;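 active means viability at or below 27.92% in each of two runs, the all-compound median minus 4 SD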;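 further: 0% = 20 µM Hyamine control and 100% = vehicle cell control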). The settings on record: HCT116 PTEN-deleted viability, 60 h, at 10 µM, hits give low values.
Test [5] in a line: RAM pathway blockade in budding yeast – dse1pr::URA3 reporter, 5-FOA selection, pilot screen (AID 869).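 Further: 0% = DMSO wells with no growth and 100% = 10 µM 1-NA-PP1 with full growth; RAM network block rescues cells from 5-FOA so hits raise OD615 growth.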 To be noted: S. cerevisiae dse1pr::URA3 5-FOA growth, OD615, 2 d; at 10 µM; hits give high values; strain carries analog-sensitive mutant Cbk1 kinase.
A short description of test [6]: RAM signaling pathway blockade in yeast – S. cerevisiae, Pdr1DBD-CYC8 efflux-inhibited sensitized strain, primary screen (AID 1298;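 active means RAM network inhibition above 8.4% in each of two replicates, 3 SD over the compound average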;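 further: 0% = DMSO untreated cells without growth and 100% = 10 µM 1-NA-PP1 full growth; higher means more yeast growth rescued from 5-FOA killing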). To be noted: S. cerevisiae cbk1-as DSE1-URA3 strain, 5-FOA growth OD615, 2 d; at 50 µM; hits give high values.

One may read the viability as a read-out of living cells in per cent, often relative to untreated cells. One may read the inhibition as the change of the read-out against control, counted positive when it falls. In the case of `O=C(c1ccsc1)N1CCN(C(=O)c2cccs2)CC1`, the growth inhibition in test [1] is -9.91%; in test [2], 2.31%. Also, the viability increase in test [3] is 1.13%. Further, the viability in test [4] is 107%. Moreover, the inhibition in test [5] was 2.04%. In addition, in test [6], the RAM network inhibition was 0.97%.
Regarding `CC(C)Cn1c(SCC#N)nc2ccccc2c1=O`, the results for the growth inhibition in test [1] and in test [2] were -0.35% and -14.3%, respectively. The viability increase in test [3] is -1.74%. Moreover, the viability in test [4] is 88%. Also, in test [5], the inhibition was 1.18%. The RAM network inhibition in test [6] was 5.88%.
Regarding `Cc1c(C(=O)NCc2ccccc2)oc2ccc(S(=O)(=O)N3CCC4(CC3)OCCO4)cc12`, the growth inhibition is 5.31% in test [1] and 2.71% in test [2]. In addition, the viability increase in test [3] was -4.5%. Besides, in test [4], the viability is 66.5%. Besides, in test [5], the inhibition is 3.6%. In test [6], the RAM network inhibition was 2.96%.
For `COCCNS(=O)(=O)c1ccc2c(c1)C(=O)c1cc(S(=O)(=O)NCCOC)ccc1-2`, the growth inhibition in test [1] is -1.33%; in test [2], 0.015%. Also, the viability increase in test [3] is -0.81%. Further, the viability in test [4] is 96.4%. Moreover, in test [5], the inhibition was 2.15%. Besides, the RAM network inhibition in test [6] was 3.45%.
For `O=C1C=C(NCc2ccco2)CC(c2ccc(Cl)cc2)C1` (stereo not given), the values for the growth inhibition in test [1] and in test [2] were -7.5% and -22.3%, respectively. In test [3], the viability increase was -2.53%. Also, in test [4], the viability was 66.6%. For the same molecule, in test [5], the inhibition is 1.2%. Further, the RAM network inhibition in test [6] is 3.64%.
Turning to `Cc1c(C(=O)NCc2ccccn2)oc2ccc(S(=O)(=O)N3CCOCC3)cc12`, the growth inhibition in test [1] is -0.375%; in test [2], -7.32%. Besides, the viability increase in test [3] is -3.28%. In addition, the viability in test [4] was 94.4%. Further, in test [5], the inhibition was 1.13%. The RAM network inhibition in test [6] is 0.56%.
Regarding `COCCOC(=O)c1c(C)oc2ccc(OC(=O)c3cccs3)cc12`, the results for the growth inhibition in test [1] and in test [2] were -11.1% and -17%, respectively. For the same molecule, the viability increase in test [3] is 1.16%. For the same molecule, the viability in test [4] was 104%. Further, the inhibition in test [5] was 2.33%. In test [6], the RAM network inhibition was 6.79%.
Turning to `Cc1cccc(N(C)C(=O)CCS(=O)(=O)c2cccc3nonc23)c1`, the growth inhibition was -5.82% in test [1] and 0.54% in test [2]. Moreover, the viability increase in test [3] was -4.98%. For the same molecule, in test [4], the viability is 96.3%. The inhibition in test [5] is 1.06%. Also, the RAM network inhibition in test [6] was 5.74%.
For the molecule `COc1ccc(C2C(C(=O)c3cccs3)=C(O)C(=O)N2c2nncs2)cc1` (stereo not given), the growth inhibition in test [1] was -15.5%; in test [2], -14.4%. Besides, in test [3], the viability increase was -1.95%. In addition, the viability in test [4] was 102%. In addition, the inhibition in test [5] was 0.41%. Moreover, in test [6], the RAM network inhibition is 2.46%.
Regarding `O=C1c2ccccc2C(=O)N1CSc1nnnn1-c1ccccc1`, the values for the growth inhibition in test [1] and in test [2] were -1.45% and 31.4%, respectively. In addition, the viability increase in test [3] was -2.14%. Also, the viability in test [4] is 104%. Further, in test [5], the inhibition was 2.01%. For the same molecule, in test [6], the RAM network inhibition is 6.61%.
As for `COC(=O)C(C)Sc1nnc(-c2ccncc2)o1` (stereo not given), the growth inhibition is -6.28% in test [1] and -8.81% in test [2]. In addition, the viability increase in test [3] was -0.71%. Further, in test [4], the viability is 99.4%. Further, the inhibition in test [5] is 1.64%. Further, the RAM network inhibition in test [6] was 0.1%.
For the molecule `Cc1ccc(NC(=O)CC2SC3=NCCN3C2=O)cc1` (stereo not given), the figures for the growth inhibition in test [1] and in test [2] were 3.71% and 10.6%, respectively. The viability increase in test [3] is 3.08%. Besides, the viability in test [4] was 96.1%. The inhibition in test [5] is 1.66%. Besides, the RAM network inhibition in test [6] is 1.49%.
As to `Cc1csc(NC(=O)NC2(C(F)(F)F)Oc3ccccc3O2)n1`, the growth inhibition is -6.66% in test [1] and 0.47% in test [2]. Further, the viability increase in test [3] is -6.08%. Further, the viability in test [4] is 84.3%. The inhibition in test [5] is 0.995%. Further, the RAM network inhibition in test [6] was 5.12%.
Consider `CC(C)c1cc(=O)oc2c3c4c(cc12)CCCN4CCC3`, for which the growth inhibition in test [1] was 0.175%; in test [2], 9.32%. The viability increase in test [3] was -4.62%. Moreover, the viability in test [4] was 57.8%. The inhibition in test [5] was 1.84%. For the same molecule, in test [6], the RAM network inhibition was 3.62%.
As for `Cc1cc(C(=O)NC(C)c2ccncc2)no1` (stereo not given), the growth inhibition is -12.9% in test [1] and 8.19% in test [2]. For the same molecule, in test [3], the viability increase is -2.15%. The viability in test [4] was 90.3%. Besides, in test [5], the inhibition is 1.55%. Besides, the RAM network inhibition in test [6] was 0.72%.
Take `Cc1cc(C(=O)N2CCN(c3ccccn3)CC2)c(C)o1`: the growth inhibition in test [1] is 9.65%; in test [2] it was -7.73%. In addition, in test [3], the viability increase was -5.92%. Further, in test [4], the viability is 96.3%. The inhibition in test [5] is 0.945%. Also, in test [6], the RAM network inhibition is 4.2%.
Take `Cc1ccc(-c2nc(-c3ccccn3)no2)cc1`: the growth inhibition was 1.26% in test [1] and 10.2% in test [2]. Besides, in test [3], the viability increase is -5.02%. For the same molecule, the viability in test [4] was 24.4% (active). Moreover, the inhibition in test [5] is -0.485%. For the same molecule, the RAM network inhibition in test [6] is 1.82%.
`Cc1ccc(N2CC(C(=O)OCC(=O)C(C)(C)C)CC2=O)cc1` (stereo not given): the growth inhibition is 7.84% in test [1] and 8.49% in test [2]. In addition, the viability increase in test [3] is -1.06%. Moreover, the viability in test [4] was 101%. For the same molecule, the inhibition in test [5] was 0.56%. The RAM network inhibition in test [6] is 3.64%.
On to `CCSc1nsc(SCC)c1C(N)=O`, for which the values for the growth inhibition in test [1] and in test [2] were -3.27% and -11.2%, respectively. Further, in test [3], the viability increase is -1.55%. The viability in test [4] was 102%. Moreover, the inhibition in test [5] is 0.83%. For the same molecule, the RAM network inhibition in test [6] is 1.14%.
Turning to `COc1ccc(S(=O)(=O)N2CCC(C(=O)N3CCN(c4ccccc4OC)CC3)CC2)cc1`, the values for the growth inhibition in test [1] and in test [2] were -8.7% and -3.36%, respectively. Also, the viability increase in test [3] was -2.71%. The viability in test [4] is 86.8%. For the same molecule, in test [5], the inhibition is -0.505%. Moreover, in test [6], the RAM network inhibition is 0%.
